≈ marks a conversion by molar mass, not a printed value. Values belong to the compound of their own block, whether it stands above or below them.
Legend:
[1] = Metabolic stability in cynomolgus monkey hepatocytes assessed as compound metabolized after 3 hrs; assay type: ADME, cell-based, Macaca fascicularis, Hepatocyte
Summary of the method: (§1)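 Cryopreserved hepatocytes at 1.5 million cells/mL (pooled human male/female N = 10, male CD1 mouse, SD rat, beagle dog, cyno monkey) were incubated in Leibovitz medium with 1% FBS and 10 μM substrate. Incubation ran 3 h at 37 C with shaking and was stopped with methanol. Cell-free controls used hepatocyte incubation medium. Parent and metabolites were quantified by UV peak area at 232-242 nm, assuming equal extinction coefficients.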

[2] = system: Hepatocyte; assay: Metabolic stability in Sprague-Dawley rat hepatocytes assessed as compound metabolized after 3 hrs; assay type: ADME, cell-based; summary of the method: as §1
[3] = Metabolic stability in Beagle dog hepatocytes assessed as compound metabolized after 3 hrs; assay type: ADME, cell-based, Canis lupus familiaris, Hepatocyte; summary of the method: as §1
[4] = molecular target: T1, Cytochrome P450 1A2 (Homo sapiens, UniProt P05177); assay: Inhibition of CYP1A2 by fluorescence method; assay type: ADME
T1 sequence (P05177 whole entry): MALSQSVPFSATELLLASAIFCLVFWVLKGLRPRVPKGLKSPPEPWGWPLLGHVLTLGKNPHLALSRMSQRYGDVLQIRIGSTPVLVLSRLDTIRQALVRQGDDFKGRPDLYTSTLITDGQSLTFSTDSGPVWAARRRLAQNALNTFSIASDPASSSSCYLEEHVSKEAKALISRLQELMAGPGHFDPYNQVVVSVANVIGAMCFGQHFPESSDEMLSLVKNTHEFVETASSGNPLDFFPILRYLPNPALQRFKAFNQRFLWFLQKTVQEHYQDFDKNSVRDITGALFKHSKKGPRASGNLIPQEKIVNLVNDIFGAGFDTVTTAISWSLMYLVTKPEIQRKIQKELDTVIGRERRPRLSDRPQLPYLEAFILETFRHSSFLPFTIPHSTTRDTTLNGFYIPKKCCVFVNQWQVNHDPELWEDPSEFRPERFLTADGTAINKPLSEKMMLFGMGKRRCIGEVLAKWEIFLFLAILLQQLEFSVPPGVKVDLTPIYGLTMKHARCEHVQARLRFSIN
Summary of the method: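 Cytochrome P450 high-throughput panel (1A2, 2D6, 2C9, 2C19, 3A4) using fluorogenic substrates; IC50 reported.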

[5] = Solubility of compound in small intestinal contents in the fed state at pH 5; assay type: ADME
Summary of the method: (§2)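 Solubility measured in simulated intestinal fluid at pH 5.0 (fed) or pH 6.5 (fasted), reported in μg/mL.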

[6] = Cmax in Sprague-Dawley rat at 10 mg/kg, po; assay type: ADME, organism-based; design: dose 10 mg/kg, route oral; settings: in vivo
Summary of the method: (§3)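 Rat single-dose PK, n = 3, with oral dosing at 10 mg/kg and intravenous dosing at 2.5 or 5 mg/kg.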

[7] = Solubility of compound in small intestinal contents in the fasted state at pH 6.5; assay type: ADME; summary of the method: as §2
[8] = molecular target: Cytochrome P450 2D6 (Homo sapiens, UniProt P10635); assay: Inhibition of CYP2D6 fluorescence method; assay type: ADME
Summary of the method: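 High-throughput CYP panel covering 1A2, 2D6, 2C9, 2C19 and 3A4, using fluorogenic substrates. IC50 was determined in μM.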

[9] = molecular target: T2, Voltage-gated inwardly rectifying potassium channel KCNH2 (Homo sapiens, UniProt Q12809); assay: Inhibition of human ERG expressed in CHO cells at 3 uM assessed as reduction of current amplitude
[10] = system: Neutrophil; assay: Inhibition of LTB4-stimulated human neutrophils migration after 30 mins by using CyQuant GR fluorescent dye; assay type: functional, cell-based; settings: Homo sapiens, Neutrophil, 0.5 h; read-out: IC50
Summary of the method: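 Human blood neutrophils (95-97% pure, isolated over Lympholyte-poly) at 5 × 10^6 cells/mL were preincubated with compound (3 × 10^-12 to 1 × 10^-6 M final) for 30 min at 37 C. Migration toward 100 ng/mL LTB4 across a polycarbonate membrane ran 90 min at 37 C. Migrated cells were lysed with CyQuant GR and read at 480/520 nm. IC50 was taken from a sigmoidal fit of % inhibition.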

[11] = system: Rattus norvegicus; assay: Toxicity in rat assessed as aspartate aminotransferase level at 400 mg/kg, po qd treated for 14 days; assay type: organism-based; design: dose 400 mg/kg, route oral; settings: in vivo, 336 h
Summary of the method: (§4)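 Male Han-Wistar rats (200-230 g), n = 4 per group, were given 40 or 400 (mg/kg)/day orally for 14 days in 2% Klucel LF/0.1% Tween-80 versus vehicle. Body weight was recorded at pretreatment and on days 1, 8 and 14, and food intake weekly. Clinical chemistry was sampled on day 5 and at necropsy. Organs were formalin-fixed and H&E stained. Data are given as mean ± SD and analysed by Bartlett's test.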

[12] = Metabolic stability of compound assessed as remaining level in cell free assay; assay type: ADME; summary of the method: as §1
[13] = molecular target: T2, Voltage-gated inwardly rectifying potassium channel KCNH2; assay: Inhibition of human ERG expressed in CHO cells assessed as reduction of current amplitude
[14] = Metabolic stability in CD1 mouse hepatocytes assessed as compound metabolized after 3 hrs; assay type: ADME, cell-based, Hepatocyte; summary of the method: as §1
[15] = molecular target: Cytochrome P450 2C9 (Homo sapiens, UniProt P11712); assay: Inhibition of CYP2C9 by LC/MS method; assay type: ADME
[16] = system: Hepatocyte; assay: Metabolic stability in human hepatocytes assessed as compound metabolized after 3 hrs; assay type: ADME, cell-based; summary of the method: as §1
[17] = Clearance in Sprague-Dawley rat at 5 mg/kg, iv; assay type: ADME, organism-based; design: dose 5 mg/kg, route intravenous; settings: in vivo; summary of the method: as §3
[18] = system: Rattus norvegicus; assay: Hepatotoxicity in rat assessed as increase in ALT level at 400 mg/kg, po qd treated after 5 days; assay type: toxicity, organism-based; design: dose 400 mg/kg, route oral; settings: in vivo, 120 h; summary of the method: as §4
[19] = Lipophilicity, log D of compound at pH 7.4; settings: buffer
[20] = system: Rattus norvegicus; assay: Metabolic stability of compound in rat plasma assessed as acylglucuronide isomers formed at 400 mg/kg, po; settings: in vivo
[21] = Cmax in rat at 40 mg/kg, po qd treated for 14 days; assay type: ADME, organism-based; design: dose 40 mg/kg, route oral; settings: in vivo
Summary of the method: (§5)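 Male Han-Wistar rats (200-230 g) dosed orally once daily for 14 days in 2% Klucel LF/0.1% Tween-80 in water, n = 4 per group. Blood was taken from the retro-orbital sinus under isoflurane/O2 anesthesia, and plasma was separated by cold centrifugation and stored at -70 C until analysis. Exposure values refer to day 14.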

[22] = AUC(0 to 24hrs) in rat at 400 mg/kg, po qd treated for 14 days; assay type: ADME, organism-based; design: time < 24 hr, dose 400 mg/kg, route oral; settings: plasma; summary of the method: as §5
[23] = Cmax in rat at 400 mg/kg, po qd treated for 14 days; assay type: ADME, organism-based; design: dose 400 mg/kg, route oral; settings: in vivo; summary of the method: as §5
[24] = AUC (0 to 24hrs) in rat at 40 mg/kg, po qd treated for 14 days; assay type: ADME, organism-based; design: time < 24 hr, dose 40 mg/kg, route oral; settings: plasma; summary of the method: as §5

T2 sequence (Q12809 whole entry): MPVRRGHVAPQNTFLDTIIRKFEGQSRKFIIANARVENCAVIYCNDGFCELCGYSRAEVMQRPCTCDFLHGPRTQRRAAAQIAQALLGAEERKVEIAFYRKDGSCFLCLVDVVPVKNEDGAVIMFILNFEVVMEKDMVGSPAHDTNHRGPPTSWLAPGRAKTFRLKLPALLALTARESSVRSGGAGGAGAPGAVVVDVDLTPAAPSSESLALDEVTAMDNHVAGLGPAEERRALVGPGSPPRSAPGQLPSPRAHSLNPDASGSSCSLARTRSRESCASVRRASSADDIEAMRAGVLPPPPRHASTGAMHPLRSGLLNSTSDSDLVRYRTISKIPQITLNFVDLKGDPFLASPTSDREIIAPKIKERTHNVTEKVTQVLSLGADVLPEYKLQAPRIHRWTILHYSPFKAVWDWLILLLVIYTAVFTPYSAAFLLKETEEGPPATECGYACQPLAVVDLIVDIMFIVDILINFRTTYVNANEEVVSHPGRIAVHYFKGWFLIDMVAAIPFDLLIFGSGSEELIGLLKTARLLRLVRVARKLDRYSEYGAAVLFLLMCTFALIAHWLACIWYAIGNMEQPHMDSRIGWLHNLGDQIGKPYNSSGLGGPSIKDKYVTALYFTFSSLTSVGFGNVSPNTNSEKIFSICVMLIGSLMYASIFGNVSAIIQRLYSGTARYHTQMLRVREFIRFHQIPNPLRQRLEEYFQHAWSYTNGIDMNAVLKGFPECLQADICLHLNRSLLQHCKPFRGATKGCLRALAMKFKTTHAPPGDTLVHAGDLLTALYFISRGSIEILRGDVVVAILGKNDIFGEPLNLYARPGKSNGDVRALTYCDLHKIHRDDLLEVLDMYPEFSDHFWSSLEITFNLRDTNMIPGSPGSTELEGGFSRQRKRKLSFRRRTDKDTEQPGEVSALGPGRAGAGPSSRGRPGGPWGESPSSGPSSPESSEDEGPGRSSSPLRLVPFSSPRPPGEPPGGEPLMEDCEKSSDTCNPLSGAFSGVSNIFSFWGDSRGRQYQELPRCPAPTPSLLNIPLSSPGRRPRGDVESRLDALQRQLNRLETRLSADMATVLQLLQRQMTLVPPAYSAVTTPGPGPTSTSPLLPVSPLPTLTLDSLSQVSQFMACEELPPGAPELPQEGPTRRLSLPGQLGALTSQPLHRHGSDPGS
Sequence of Cytochrome P450 2D6 (P10635 whole entry): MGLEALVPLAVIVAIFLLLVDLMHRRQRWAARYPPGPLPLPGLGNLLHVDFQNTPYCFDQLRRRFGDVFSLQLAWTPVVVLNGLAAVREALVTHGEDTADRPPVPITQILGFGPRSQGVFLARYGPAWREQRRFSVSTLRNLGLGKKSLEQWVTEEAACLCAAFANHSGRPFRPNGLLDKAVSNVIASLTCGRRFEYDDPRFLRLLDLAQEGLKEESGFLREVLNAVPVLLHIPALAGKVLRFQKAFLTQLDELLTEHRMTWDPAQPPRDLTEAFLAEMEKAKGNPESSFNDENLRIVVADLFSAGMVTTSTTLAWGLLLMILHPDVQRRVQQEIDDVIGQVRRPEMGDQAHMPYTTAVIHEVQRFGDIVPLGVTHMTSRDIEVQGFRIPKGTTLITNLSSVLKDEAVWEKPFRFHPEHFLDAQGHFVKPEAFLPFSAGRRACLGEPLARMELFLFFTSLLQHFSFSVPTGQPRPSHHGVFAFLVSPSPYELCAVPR
Sequence of Cytochrome P450 2C9 (P11712 whole entry): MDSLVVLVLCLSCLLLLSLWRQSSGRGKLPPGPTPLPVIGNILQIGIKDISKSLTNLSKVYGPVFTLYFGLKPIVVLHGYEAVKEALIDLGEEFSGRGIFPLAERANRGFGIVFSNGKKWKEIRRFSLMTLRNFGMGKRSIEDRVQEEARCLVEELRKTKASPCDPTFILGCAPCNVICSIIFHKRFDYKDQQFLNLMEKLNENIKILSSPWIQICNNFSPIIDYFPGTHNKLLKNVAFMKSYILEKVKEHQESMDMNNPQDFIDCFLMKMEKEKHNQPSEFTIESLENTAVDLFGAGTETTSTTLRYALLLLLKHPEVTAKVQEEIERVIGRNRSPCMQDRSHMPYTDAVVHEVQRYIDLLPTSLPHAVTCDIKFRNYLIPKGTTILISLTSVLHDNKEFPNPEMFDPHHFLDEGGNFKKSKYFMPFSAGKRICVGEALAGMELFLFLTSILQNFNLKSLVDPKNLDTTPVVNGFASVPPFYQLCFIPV

Activity [1]: 7.7%
Activity [2]: 20.4%
Activity [3]: 27.8%
IC50 [4]: > 7.5 µM
solubility [5]: 32.9 µg/mL (≈ 52.2 µM)
Cmax [6]: 6.21 µM
solubility [7]: 34.6 µg/mL (≈ 54.9 µM)
IC50 [8]: > 7.5 µM
IC50 [10]: 0.0001 µM
Activity [12]: 100%
Activity [14]: 16.9%
IC50 [15]: 22.5 µM
Activity [16]: 17.3%
clearance [17]: 5.47 mL/min/kg
logD [19]: 2.34
Stability [20]: 6%
SMILES: O=C(O)CCCOc1cccc(CCCCCCOc2cc(-c3ccsc3)cc(-c3ccc4c(c3)OCO4)c2)c1CCC(=O)O
INH [9]: Not Active
Activity [11]: Non-toxic
IC50 [13]: > 3 µM
Activity [18]: 58 IU/L

Cmax [21]: 11.3 µg/mL
IC50 [4]: > 7.5 µM
Cmax [6]: 2.25 µM
IC50 [8]: > 7.5 µM
AUC at 24 h [22]: 1870 µg·h/mL
Cmax [23]: 124 µg/mL
IC50 [10]: 0.00368 µM
clearance [17]: 11.6 mL/min/kg
AUC at 24 h [24]: 80.6 µg·h/mL
SMILES: O=C(O)CCCOc1cccc(CCCCCCOc2cc(-c3cccc(F)c3)cc(-c3ccc4c(c3)OCO4)c2)c1CCC(=O)O
Activity [11]: Non-toxic
Activity [18]: 69 IU/L
